Laboratory results reported in article PMC7302971 (Bioorganic chemistry, 2020).

What was measured:
GLUT4 = target: T1, GLUT4 (Homo sapiens, UniProt P14672); test: GLUT transport inhibition assay in hxt0 yeast cells; type: cell-based; settings: 50 μM compound, 5 mM C14-glucose
T1 sequence (P14672 1-509): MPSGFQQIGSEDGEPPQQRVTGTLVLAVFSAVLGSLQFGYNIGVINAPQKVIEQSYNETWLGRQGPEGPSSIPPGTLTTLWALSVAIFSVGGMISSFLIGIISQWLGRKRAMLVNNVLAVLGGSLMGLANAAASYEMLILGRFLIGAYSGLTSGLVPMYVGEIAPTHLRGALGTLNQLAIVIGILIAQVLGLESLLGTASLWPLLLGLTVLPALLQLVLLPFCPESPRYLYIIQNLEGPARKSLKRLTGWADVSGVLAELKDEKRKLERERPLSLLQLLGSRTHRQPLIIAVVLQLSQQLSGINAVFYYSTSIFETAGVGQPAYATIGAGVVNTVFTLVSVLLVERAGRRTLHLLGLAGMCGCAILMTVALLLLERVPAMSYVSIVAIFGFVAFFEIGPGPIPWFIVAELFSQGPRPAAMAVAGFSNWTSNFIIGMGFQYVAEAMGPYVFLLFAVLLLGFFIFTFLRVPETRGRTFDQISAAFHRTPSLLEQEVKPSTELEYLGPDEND
Procedure, shortened: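 Human GLUT4 was expressed in VW4000fgy1erg4 yeast (1% maltose, then 0.2% glucose, SC-uracil). GLUT5 was expressed in VW4000 (YEP with 2% maltose and G418, then 2% fructose). PBS-washed cells were exposed to 50 μM test compound. Uptake of 14C-glucose (5 mM, GLUT4) or 14C-fructose (10 mM, GLUT5) ran 10 min, followed by quench, filtration and scintillation counting. Activity was relative to 1% DMSO and to saturating phloretin (GLUT4) or MSNBA (GLUT5). Triplicates.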

[1] = MTT cell viability assay, normal WBCs; type: cell-based; settings: human
Procedure, shortened: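 Human WBCs were isolated from diluted blood on HiSep density medium (400 × g, 30 min, room temperature). Mononuclear cells were PBS-washed, RBC-lysed for 5 min, washed again and kept in RPMI 1640 at 37 °C in 5% CO2. Cells were seeded at about 5×10³ per well and exposed to test compound at 2.5–100 μM for 48 h.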

HDAC2 = HDAC2 (Homo sapiens, UniProt Q92769); test: HDAC enzyme activity assay; type: biochemical
Procedure, shortened: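 Commercial enzyme was preincubated with serial inhibitor dilutions for 60 min at 30 °C in 25 mM Tris-HCl pH 8.0, 75 mM KCl and 0.001% Pluronic F-127. Reaction was started with 50 μM Boc-Lys(acetyl)-AMC, run 60 min at 30 °C, and stopped with 4.17 μM SAHA. Trypsin (0.4 mg/ml) released AMC, read at Ex 350/Em 450 nm. IC50 came from a four-parameter logistic fit.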

HDAC8 = target: T2, HDAC8 (Homo sapiens, UniProt Q9BY41); test: HDAC enzyme activity assay; type: biochemical; settings: for remaining activity at 50 µM: read-out: Residual HDAC8 activity at 50 μM
T2 sequence (Q9BY41 1-377): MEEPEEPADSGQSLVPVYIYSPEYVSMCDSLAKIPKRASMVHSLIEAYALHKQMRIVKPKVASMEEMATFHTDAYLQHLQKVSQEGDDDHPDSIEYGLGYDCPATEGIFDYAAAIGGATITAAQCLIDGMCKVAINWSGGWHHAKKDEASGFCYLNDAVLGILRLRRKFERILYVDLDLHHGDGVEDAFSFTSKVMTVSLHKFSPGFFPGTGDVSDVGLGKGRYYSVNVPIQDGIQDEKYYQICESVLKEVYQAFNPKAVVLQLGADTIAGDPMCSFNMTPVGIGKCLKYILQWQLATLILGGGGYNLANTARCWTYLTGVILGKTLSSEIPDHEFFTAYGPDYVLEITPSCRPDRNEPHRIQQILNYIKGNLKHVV
Procedure, shortened: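 HDAC4 and HDAC8 were in-house recombinant enzymes. Each was preincubated with inhibitor, either a single 50 μM screen or serial dilutions, for 60 min at 30 °C in Tris-HCl pH 8.0/KCl/Pluronic buffer. Substrate was 20 μM Boc-Lys(trifluoroacetyl)-AMC for 60 min at 30 °C, stopped with 1.7 μM SATFMK, and developed with trypsin. AMC fluorescence was read at 350/450 nm and reported as residual activity or as IC50 from a four-parameter logistic fit.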

HDAC7 = target: T3, HDAC7 (Homo sapiens, UniProt Q8WUI4); test: HDAC enzyme activity assay; type: biochemical
T3 sequence (Q8WUI4 1-952): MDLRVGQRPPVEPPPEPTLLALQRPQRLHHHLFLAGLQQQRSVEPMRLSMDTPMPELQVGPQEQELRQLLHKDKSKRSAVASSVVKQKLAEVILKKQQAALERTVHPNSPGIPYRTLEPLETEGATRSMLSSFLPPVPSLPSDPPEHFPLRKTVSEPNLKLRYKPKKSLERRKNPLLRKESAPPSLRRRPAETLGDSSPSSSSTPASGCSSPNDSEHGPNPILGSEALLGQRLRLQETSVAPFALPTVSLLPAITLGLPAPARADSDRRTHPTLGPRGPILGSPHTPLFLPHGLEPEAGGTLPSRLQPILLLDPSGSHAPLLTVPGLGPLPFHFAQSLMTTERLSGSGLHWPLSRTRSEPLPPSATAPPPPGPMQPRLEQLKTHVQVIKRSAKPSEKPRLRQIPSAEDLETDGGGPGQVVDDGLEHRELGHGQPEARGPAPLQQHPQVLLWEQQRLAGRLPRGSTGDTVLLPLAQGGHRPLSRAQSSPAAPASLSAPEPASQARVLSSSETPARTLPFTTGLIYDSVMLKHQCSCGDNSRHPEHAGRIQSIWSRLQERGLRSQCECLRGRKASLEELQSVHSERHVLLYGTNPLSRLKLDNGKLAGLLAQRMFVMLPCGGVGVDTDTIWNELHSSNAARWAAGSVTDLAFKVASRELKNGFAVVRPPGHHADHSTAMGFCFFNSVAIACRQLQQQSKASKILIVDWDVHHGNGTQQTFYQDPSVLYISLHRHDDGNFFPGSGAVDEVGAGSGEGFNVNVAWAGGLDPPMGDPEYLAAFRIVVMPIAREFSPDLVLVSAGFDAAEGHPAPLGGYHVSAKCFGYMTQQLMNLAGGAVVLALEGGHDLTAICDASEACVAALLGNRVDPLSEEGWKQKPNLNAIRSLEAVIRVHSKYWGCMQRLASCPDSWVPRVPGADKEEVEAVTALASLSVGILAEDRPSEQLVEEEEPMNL
Procedure, shortened: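 Commercial HDAC7 was preincubated with serial inhibitor dilutions for 60 min at 30 °C in 25 mM Tris-HCl pH 8.0, 75 mM KCl and 0.001% Pluronic F-127. The AMC-substrate reaction ran 60 min at 30 °C, followed by trypsin development and fluorescence reading at Ex 350/Em 450 nm. IC50 came from a four-parameter logistic fit.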

[2] = DNS assay on normal human fibroblast; type: cell-based; settings: HS27 normal fibroblasts
Procedure, shortened: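 HS27 fibroblasts were tested by DNS imaging after exposure to test compound. Hoechst 33342, which stains all nuclei, and PI, which enters only membrane-compromised cells, were added before imaging.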

Chain of HDAC2 (Q92769 whole entry): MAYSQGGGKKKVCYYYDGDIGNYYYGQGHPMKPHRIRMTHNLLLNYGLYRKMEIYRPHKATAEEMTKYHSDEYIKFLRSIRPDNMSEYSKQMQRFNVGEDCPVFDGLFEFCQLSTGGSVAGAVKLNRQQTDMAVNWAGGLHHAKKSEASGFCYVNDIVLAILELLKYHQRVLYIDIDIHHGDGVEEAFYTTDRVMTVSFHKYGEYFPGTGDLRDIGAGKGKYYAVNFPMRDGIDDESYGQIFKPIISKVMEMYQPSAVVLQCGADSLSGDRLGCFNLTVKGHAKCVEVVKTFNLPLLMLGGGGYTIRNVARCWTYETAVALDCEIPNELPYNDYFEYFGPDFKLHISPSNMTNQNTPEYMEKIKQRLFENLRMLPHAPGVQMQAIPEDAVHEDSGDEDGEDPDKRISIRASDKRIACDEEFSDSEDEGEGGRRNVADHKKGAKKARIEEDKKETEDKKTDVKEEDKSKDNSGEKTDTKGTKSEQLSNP

relative transport activity of GLUT4 (GLUT4)	IC50 (HDAC2) [µM]	IC50 (HDAC8) [µM]	remaining activity at 50 µM (HDAC8) [%]	IC50 (HDAC7) [µM]	Structure (SMILES)	CC50 at 48 h [1] [µM]	CC50 [2] [µM]
ineffective	41	9.3 ± 1	22	> 50	O=C(CN1C(=O)SC(=Cc2ccccn2)C1=O)Nc1nc2ccccc2s1 [Compound P19, N-(benzo[d]thiazol-2-yl)-2-(2,4-dioxo-5-(pyridin-2-ylmethylene)thiazolidin-3-yl)acetamide]	104	105
	45	23 ± 1.1	17	> 50	Cc1c(NC(=O)CN2C(=O)SC(=Cc3ccccn3)C2=O)c(=O)n(-c2ccccc2)n1C [Compound P10, N-(1,5-dimethyl-3-oxo-2-phenyl-2,3-dihydro-1H-pyrazol-4-yl)-2-(2,4-dioxo-5-(pyridin-2-ylmethylene)thiazolidin-3-yl)acetamide]		
